Laboratory results published in ChEMBL document CHEMBL3352767, “Antibacterial ilicicolinic acids C and D and ilicicolinal from Neonectria discophora SNB-CN63 isolated from a termite nest” (J Nat Prod, 2015).
Values after ≈ are worked out from the molar mass of the structure shown.

Key:
[1] = system: Trichophyton rubrum; assay: Antimicrobial activity against Trichophyton rubrum SNB-TR1 after 5 days; type: functional; conditions: SNB-TR1, 120 h
Summary of the method: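 MIC against the dermatophyte T. rubrum, with itraconazole as the reference drug.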

[2] = system: Escherichia coli; assay: Antimicrobial activity against Escherichia coli ATCC 25922 after 24 hrs; type: functional
[3] = system: Staphylococcus aureus; assay: Antimicrobial activity against Staphylococcus aureus ATCC 29213 after 24 hrs; type: functional; conditions: ATCC 29213, 24 h
[4] = system: KB; assay: Cytotoxicity activity against human KB cells; type: functional, cell-based
Summary of the method: (§1)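 IC50 in μM against KB (nasopharyngeal epidermoid carcinoma) and MRC5 (normal fetal lung) cells, with taxotere as the positive control.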

[5] = Cytotoxicity activity against human MDA435 cells; conditions: MDA-MB-435
[6] = system: MRC5; assay: Cytotoxicity activity against human MRC5 cells; type: cell-based; summary of the method: as §1
[7] = system: Candida albicans; assay: Antimicrobial activity against Candida albicans ATCC 10231 after 24 hrs; conditions: ATCC 10231, 24 h
[8] = system: Aspergillus fumigatus; assay: Antimicrobial activity against Aspergillus fumigatus SNB-AF1 after 24 hrs; conditions: SNB-AF1, 24 h
[9] = system: Candida parapsilosis; assay: Antimicrobial activity against Candida parapsilosis ATCC 22019 after 24 hrs; conditions: Lodderomyces parapsilosis, ATCC 22019, 24 h
[10] = Selectivity index, ratio of IC50 for human MRC5 cells to IC50 for Aspergillus […] SNB-AF1
[11] = Selectivity index, ratio of IC50 for human MRC5 cells to IC50 for Candida albicans ATCC 10231
[12] = Selectivity index, ratio of IC50 for human MRC5 cells to IC50 for Trichophyton rubrum SNB-TR1
[13] = Selectivity index, ratio of IC50 for human MRC5 cells to IC50 for Escherichia coli ATCC 25922
[14] = Selectivity index, ratio of IC50 for human MRC5 cells to IC50 for Candida parapsilosis ATCC 22019
[15] = Selectivity index, ratio of IC50 for human MRC5 cells to IC50 for Staphylococcus aureus ATCC 29213

Compound	MIC [1]	MIC ([2]; ATCC 25922, 24 h)	MIC [3]	IC50 [4]	IC50 [5]	IC50 [6]	MIC [7]	MIC [8]	MIC [9]	Selectivity Index [10]	selectivity ratio [11]	Selectivity Index [12]	selectivity ratio [13]	selectivity ratio [14]	selectivity ratio [15]	MIC [2]
CC(C)=CCC/C(C)=C/CC/C(C)=C/Cc1c(O)c(Cl)c(C)c(C(=O)O)c1O	8 µg/mL (≈ 19.7 µM)	1 µg/mL (≈ 2.46 µM)	4 µg/mL (≈ 9.83 µM)	36.6 µM	15.1 µM	19.7 µM	16 µg/mL (≈ 39.3 µM)	64 µg/mL (≈ 157 µM)	16 µg/mL (≈ 39.3 µM)	0.1	0.5	1	8	0.5	2	–
CCC(C)n1ncn(-c2ccc(N3CCN(c4ccc(OCC5COC(Cn6cncn6)(c6ccc(Cl)cc6Cl)O5)cc4)CC3)cc2)c1=O (configuration not stated) [ITRACONAZOLE]	0.03 µg/mL (≈ 0.0425 µM)	–	–	–	–	–	–	0.5 µg/mL (≈ 0.709 µM)	–	–	–	–	–	–	–	–
GENTAMICIN	–	–	–	–	–	–	–	–	–	–	–	–	–	–	–	8 µg/mL
CC(C)=CCC/C(C)=C/CCC(C)(O)C1Cc2c(O)c(C=O)c(C)c(Cl)c2O1 (configuration not stated)	128 µg/mL (≈ 315 µM)	64 µg/mL (≈ 157 µM)	128 µg/mL (≈ 315 µM)	16.5 µM	16.4 µM	15.1 µM	128 µg/mL (≈ 315 µM)	> 128 µg/mL	128 µg/mL (≈ 315 µM)	–	–	–	–	–	–	–
OC(Cn1cncn1)(Cn1cncn1)c1ccc(F)cc1F [FLUCONAZOLE]	–	–	–	–	–	–	4 µg/mL (≈ 13.1 µM)	–	4 µg/mL (≈ 13.1 µM)	–	–	–	–	–	–	–
C/C(=C\Cc1c(O)c(Cl)c(C)c(C(=O)O)c1O)CC/C=C(\C)CCCC(C)(C)O	32 µg/mL (≈ 75.3 µM)	8 µg/mL (≈ 18.8 µM)	32 µg/mL (≈ 75.3 µM)	47.3 µM	42.4 µM	62.1 µM	16 µg/mL (≈ 37.7 µM)	128 µg/mL (≈ 301 µM)	16 µg/mL (≈ 37.7 µM)	0.2	1.6	0.8	3.3	1.6	0.8	–
CC(C)=CCCC(C)(O)CCC/C(C)=C/Cc1c(O)c(Cl)c(C)c(C(=O)O)c1O (configuration not stated)	4 µg/mL (≈ 9.41 µM)	8 µg/mL (≈ 18.8 µM)	32 µg/mL (≈ 75.3 µM)	28.4 µM	4.9 µM	13.7 µM	32 µg/mL (≈ 75.3 µM)	32 µg/mL (≈ 75.3 µM)	32 µg/mL (≈ 75.3 µM)	0.2	0.2	1.5	0.7	0.2	0.2	–
Cc1onc(-c2ccccc2)c1C(=O)N[C@@H]1C(=O)N2[C@@H]1SC(C)(C)[C@@H]2C(=O)O [OXACILLIN]	–	–	0.5 µg/mL (≈ 1.25 µM)	–	–	–	–	–	–	–	–	–	–	–	–	–
CC(=O)O[C@@]12CO[C@@H]1C[C@H](O)[C@@]1(C)C(=O)[C@H](O)C3=C(C)[C@@H](OC(=O)[C@H](O)[C@@H](NC(=O)OC(C)(C)C)c4ccccc4)C[C@@](O)([C@@H](OC(=O)c4ccccc4)[C@H]21)C3(C)C [DOCETAXEL]	–	–	–	0.0002 µM	–	0.0005 µM	–	–	–	–	–	–	–	–	–	–
